XiGFP reactiv – reactivates the inactive X chromosome in mouse fibroblasts. XiGFP mouse fibroblasts, % GFP-positive cells imaging, 3 d; cells co-treated with 5-aza-dC sensitizer; scaled so ellipticine positive control = 100%. activation, % at 7.58 µM. 360,000 compounds, 0.055% hits;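 active = mean normalized replicate activation at least 10% and every replicate at or above 10%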
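Material: SV40-immortalized XiGFP fibroblast cells, line 68-5-11 | Buffer or medium: DMEM containing 5-aza-dC | Dosing: One concentration, pinned | Times: 3 d treatment, 15 min room-temperature fixation | Controls: Ellipticine 6 µM positive control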
DENV2 CPE – protects cells from dengue virus 2 cytopathic effect. DENV2-infected cells, cytopathic effect rescue, plate reader. CPE inhibition, % at 9.99 µM. AID 651640. 350,000 compounds, 1.7% hits; in the data active = CPE inhibition above about 20%, passing the limit was not always enough; tested in BHK-21 cells
E-selectin induc – E-selectin induction on HUVECs | P16581 | HUVEC E-selectin immunofluorescence imaging; normalized: neutral wells 0, TNF-alpha wells 100 | activation, % at 7.58 µM | 260,000 compounds, 0.37% hits | AID 686992;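 active = mean E-selectin-positive cell signal at least 10% of the positive control, reached in at least 60% of replicates, without over 20% cell loss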
Target sequence (P16581 whole entry, looked up): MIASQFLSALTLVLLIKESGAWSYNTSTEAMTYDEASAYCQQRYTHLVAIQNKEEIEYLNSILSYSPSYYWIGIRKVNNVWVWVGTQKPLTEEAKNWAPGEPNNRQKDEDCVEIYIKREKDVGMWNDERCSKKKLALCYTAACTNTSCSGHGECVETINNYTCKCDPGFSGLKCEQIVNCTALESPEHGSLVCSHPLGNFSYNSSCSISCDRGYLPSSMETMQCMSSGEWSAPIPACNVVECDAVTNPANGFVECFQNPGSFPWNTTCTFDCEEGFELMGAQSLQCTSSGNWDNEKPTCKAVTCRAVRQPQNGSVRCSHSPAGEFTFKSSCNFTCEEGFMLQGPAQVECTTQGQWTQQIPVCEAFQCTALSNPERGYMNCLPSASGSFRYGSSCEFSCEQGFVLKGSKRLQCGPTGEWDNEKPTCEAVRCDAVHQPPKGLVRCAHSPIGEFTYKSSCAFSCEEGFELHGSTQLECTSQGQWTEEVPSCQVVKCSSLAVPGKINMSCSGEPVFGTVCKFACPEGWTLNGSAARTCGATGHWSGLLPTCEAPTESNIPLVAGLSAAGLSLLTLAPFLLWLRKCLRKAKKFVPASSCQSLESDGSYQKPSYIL
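Assay system: HUVEC primary endothelial cells. Input: 3,000 HUVEC seeded per well. Doses: one compound dose added by pin transfer. Read-out basis: % PE-positive cells. Benchmarks: TNF-alpha high, DMSO low. Detection: immunofluorescence imaging. Buffer or medium: EGM-2, gelatin.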
S100A4 inh HTS – blocks human S100A4 binding to myosin IIA peptide; P26447; S100A4/TAMRA-MyoIIA peptide fluorescence polarization; inhibition, % at 10.7 µM; 360,000 compounds, 0.14% hits;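 active = mean inhibition of at least 70% across replicates, with every replicate also reaching that level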
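Material: S100A4 monomer protein / Buffer or medium: 50 mM HEPES pH 7.2, 10 mM CaCl2, 100 mM KCl / Times: 5 min incubation before reading / Benchmarks: neutral control DMSO, positive control TFP / Reagent: labelled myosin peptide probe, 5 nM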
A number is an active result; . = inactive; ? = inconclusive; / = no result shown; ! = not active in a repeat. Hits are enriched below; roughly 2% of the tested compounds scored in any of these assays.

SMILES	XiGFP reactiv	DENV2 CPE	E-selectin induc	S100A4 inh HTS
Cc1ccc(S(=O)(=O)Nc2cccc(Oc3cnccn3)c2)cc1	.	.	/	.
CCS(=O)(=O)N1CCCCN2[C@H](C1)[C@@H](c1ccc(C#Cc3ccccc3OC)cc1)[C@@H]2CO	.	40	.	.
COc1ccc(NC(=O)N(C)C[C@H]2Oc3ccc(NC(=O)Nc4c(C)noc4C)cc3CC(=O)N([C@H](C)CO)C[C@H]2C)cc1	.	.	.	.
CC1CCCC(C)N1C(=O)CSc1nc2c(c(=O)n(C)c(=O)n2C)n1C (stereo not drawn)	.	?	27	.
O=C(Nc1ccc2c(c1)OCCO2)C1CCN(C(=O)c2ccc(Cl)cc2)CC1	.	/	.	/
Cc1cc2cc(CNC(=O)Nc3ccc(Cl)c(Cl)c3)ccc2n1C	.	.	142	80
CS(=O)(=O)N(CC(=O)N1CCOCC1)c1cccc([N+](=O)[O-])c1	.	.	/	.
N#Cc1ccc(-c2ccc3c(c2)[C@@H]2[C@@H](CCN2S(=O)(=O)c2ccccc2F)[C@H](CO)N3)cc1	.	.	.	/
COc1ccccc1CN1CC(C(=O)NCCCCc2ccccn2)CCC1=O (stereo not drawn)	.	.	.	.
CN(C)CC#Cc1ccc([C@H]2[C@@H](CO)N(C(=O)C3CC3)[C@H]2C#N)cc1	.	32	.	.
Cn1c(N)c(C(=O)COC(=O)Cc2ccc(Cl)c(Cl)c2)c(=O)n(C)c1=O	.	57	/	.
CC(C)NC(=O)N(C)C[C@@H]1Oc2c(NC(=O)CCCCCC(=O)Nc3ccccc3N)cccc2C(=O)N([C@H](C)CO)C[C@H]1C	.	.	.	.
CN(C)C1CN(Cc2cn(Cc3ccc(F)cc3)nn2)S(=O)(=O)C1 (stereo not drawn)	.	.	.	.
COc1ccc(S(=O)(=O)Nc2ccc3c(c2)C(=O)N([C@@H](C)CO)C[C@H](C)[C@H](CN(C)S(=O)(=O)c2ccc(F)cc2)O3)cc1	.	30.7!	.	.
COc1cc(CC2C(=O)Nc3ccccc32)cc(C)c1O (stereo not drawn)	.	.	52.3	.
C/C=C/c1ccc([C@H]2[C@H](CO)N[C@H]2CN(C(=O)C2CCC2)C(C)C)cc1	.	22.6	.	.
c1ccc(-c2cnn3c(-c4ccccc4)c(-c4ccccc4)nc3n2)cc1	99	/	/	/
CCC[C@@H]1CCCO[C@@](C(=O)NCc2ccccn2)(C(F)(F)F)C1	.	68.8	.	.
CCCCNc1c(-c2ccc(Sc3ccc(OC)cc3)cc2)nc2cc(C)ccn12	.	82	.	.
CC=Cc1ccc2n(c1=O)C[C@@H]1[C@@H](CO)[C@H](C(=O)N3CCOCC3)[C@H]2N1CC1CCCC1 (mixture of isomers)	.	36.5	.	.
C[C@H]1CN([C@@H](C)CO)C(=O)Cc2cc(NS(=O)(=O)c3ccccc3)ccc2O[C@@H]1CN(C)Cc1ccc(-c2ccccc2)cc1	.	40	.	.
C[C@H](NC(=O)[C@H]1N[C@H]2c3ccc(C4=CCCCC4)c(=O)n3C[C@H]2[C@@H]1CO)c1ccccc1	.	.	.	.
O=C(NCC[C@H]1CC[C@H](NS(=O)(=O)c2ccc(Oc3ccccc3)cc2)[C@@H](CO)O1)C1CC1	.	85	.	.
CN1c2ccc(-c3ccccc3)cc2[C@@H]2[C@@H](CCN2S(=O)(=O)c2ccccc2F)[C@@H]1CO	.	68	.	.
CN(c1ccccc1)S(=O)(=O)c1cccc(NC(=O)Nc2ccc(Cl)cc2C#N)c1	.	/	/	/
SMILES	XiGFP reactiv	DENV2 CPE	E-selectin induc	S100A4 inh HTS
O=C(C[C@H]1CC[C@H]2[C@@H](COC[C@H](O)CN2S(=O)(=O)c2cccc(Cl)c2)O1)N1CCOCC1	.	21	.	.
Cc1occc1C(=O)N1CCCC(N2CCN(c3ccccc3F)CC2)C1 (stereo not drawn)	.	26	.	.
Cc1ccc(S(=O)(=O)N(C)C[C@H]2Oc3ccc(NS(=O)(=O)c4ccc(Cl)cc4)cc3CC(=O)N([C@@H](C)CO)C[C@H]2C)cc1	.	26.6	.	.
CCCN(C)C[C@H]1Oc2cc(-c3ccccc3F)ccc2S(=O)(=O)N([C@@H](C)CO)C[C@H]1C	.	.	.	.
O=C(C[C@@H]1CC[C@@H]2[C@H](COC[C@@H](O)CN2S(=O)(=O)c2ccc(Cl)cc2)O1)NCCN1CCCC1	.	27	.	.
C[C@H]1CCCCO[C@@H](CN(C)C(=O)CCCN(C)C)[C@@H](C)CN([C@@H](C)CO)C(=O)c2cc(NS(=O)(=O)c3ccc(F)cc3)ccc2O1	.	.	.	.
C[C@H](O)C#Cc1ccc([C@H]2[C@@H](CO)N3CCCCN(C(=O)Nc4ccccc4)C[C@@H]23)cc1	.	23	.	.
CO[C@@H]1CN(C)C(=O)c2cc(NC(=O)C3CC3)ccc2OC[C@H](C)N(C(=O)c2ccccc2)C[C@H]1C	.	.	.	.

Bioassay records: PubChem BioAssay, Broad Institute
